Laboratory results as given in ChEMBL document CHEMBL1158546, “Discovery of novel and potent leukotriene B4 receptor antagonists. Part 1” (J Med Chem, 2010).
Converted amounts (≈) assume the structure as drawn. Values belong to the compound of their own block, whether it stands above or below them.

Assays:
[1] = biological target: T1, Leukotriene B4 receptor 1 (Homo sapiens, UniProt Q15722); experiment: Antagonist activity at BLT1 receptor expressed in human HL60 cells assessed as inhibition of LTB4-stimulated calcium flux after 30 mins; format: functional, cell-based, HL-60
T1 sequence (Q15722 whole entry): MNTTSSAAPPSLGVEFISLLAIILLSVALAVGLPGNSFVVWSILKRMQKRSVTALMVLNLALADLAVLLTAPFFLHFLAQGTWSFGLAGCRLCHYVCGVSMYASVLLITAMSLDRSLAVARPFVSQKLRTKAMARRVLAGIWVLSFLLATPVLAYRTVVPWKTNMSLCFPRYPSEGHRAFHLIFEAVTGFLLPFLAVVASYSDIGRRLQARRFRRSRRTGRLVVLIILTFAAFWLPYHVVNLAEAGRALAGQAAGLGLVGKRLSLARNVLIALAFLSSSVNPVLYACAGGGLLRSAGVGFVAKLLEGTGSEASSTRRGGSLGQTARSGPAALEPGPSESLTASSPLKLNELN
Summary of the method: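 HL-60 cells grown in RPMI-1640 with 20% FBS were plated at 2.0 × 10^5 cells/ml with 1 μM retinoic acid. They were dye-loaded in HBSS/20 mM HEPES/5 mM probenecid (0.05% BSA in the replacement buffer) for 1 h at 37 C. Compound (5 × 10^-11 to 3 × 10^-6 M final) was added for 30 min at room temperature, then 0.5 μM LTB4. Fluorescence was read every 1.5 s for 100 s and peak increase scored as % inhibition versus DMSO control.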

Cytochrome P450 2D6 = Cytochrome P450 2D6 (Homo sapiens, UniProt P10635); experiment: Inhibition of CYP2D6 fluorescence method; format: ADME
Chain of Cytochrome P450 2D6 (P10635 whole entry): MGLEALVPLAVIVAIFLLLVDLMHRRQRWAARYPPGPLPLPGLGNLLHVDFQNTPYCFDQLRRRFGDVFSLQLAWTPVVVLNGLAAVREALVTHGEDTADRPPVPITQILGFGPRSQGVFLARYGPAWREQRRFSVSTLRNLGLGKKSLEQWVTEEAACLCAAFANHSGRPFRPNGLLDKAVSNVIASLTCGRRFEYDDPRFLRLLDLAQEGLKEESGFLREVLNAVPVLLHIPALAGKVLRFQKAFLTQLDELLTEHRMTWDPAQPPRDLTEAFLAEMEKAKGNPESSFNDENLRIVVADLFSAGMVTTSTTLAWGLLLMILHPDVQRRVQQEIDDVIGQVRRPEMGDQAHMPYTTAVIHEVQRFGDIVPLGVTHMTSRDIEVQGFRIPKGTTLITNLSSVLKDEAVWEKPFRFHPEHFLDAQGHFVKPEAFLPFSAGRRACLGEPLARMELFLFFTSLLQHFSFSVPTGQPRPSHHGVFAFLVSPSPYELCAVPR
Summary of the method: (§1)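 High-throughput CYP panel covering 1A2, 2D6, 2C9, 2C19 and 3A4, using fluorogenic substrates. IC50 was determined in μM.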

[2] = Solubility of compound in small intestinal contents in the fasted state at pH 6.5; format: ADME
Summary of the method: (§2)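 Solubility measured in simulated intestinal fluid at pH 5.0 (fed) or pH 6.5 (fasted), reported in μg/mL.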

Cytochrome P450 2C19 = Cytochrome P450 2C19 (Homo sapiens, UniProt P33261); experiment: Inhibition of CYP2C19 fluorescence method; format: ADME
Chain of Cytochrome P450 2C19 (P33261 whole entry): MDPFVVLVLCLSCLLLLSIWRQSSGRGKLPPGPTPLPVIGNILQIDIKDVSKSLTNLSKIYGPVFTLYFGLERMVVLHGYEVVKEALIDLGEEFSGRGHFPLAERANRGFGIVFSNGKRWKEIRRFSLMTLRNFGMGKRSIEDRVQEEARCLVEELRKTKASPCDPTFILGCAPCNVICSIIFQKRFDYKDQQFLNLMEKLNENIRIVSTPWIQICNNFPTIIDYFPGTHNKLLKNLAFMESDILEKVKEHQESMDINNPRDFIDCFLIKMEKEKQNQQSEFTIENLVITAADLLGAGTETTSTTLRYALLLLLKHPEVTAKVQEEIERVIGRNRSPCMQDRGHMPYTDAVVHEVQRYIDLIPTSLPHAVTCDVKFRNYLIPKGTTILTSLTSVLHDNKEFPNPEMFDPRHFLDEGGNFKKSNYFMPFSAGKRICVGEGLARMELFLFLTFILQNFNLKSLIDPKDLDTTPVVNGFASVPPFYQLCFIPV
Summary of the method: (§3)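 Cytochrome P450 high-throughput panel (1A2, 2D6, 2C9, 2C19, 3A4) using fluorogenic substrates; IC50 reported.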

Cytochrome P450 3A4 = Cytochrome P450 3A4 (Homo sapiens, UniProt P08684); experiment: Inhibition of CYP3A4 fluorescence method; format: ADME; summary of the method: as §1
Chain of Cytochrome P450 3A4 (P08684 whole entry): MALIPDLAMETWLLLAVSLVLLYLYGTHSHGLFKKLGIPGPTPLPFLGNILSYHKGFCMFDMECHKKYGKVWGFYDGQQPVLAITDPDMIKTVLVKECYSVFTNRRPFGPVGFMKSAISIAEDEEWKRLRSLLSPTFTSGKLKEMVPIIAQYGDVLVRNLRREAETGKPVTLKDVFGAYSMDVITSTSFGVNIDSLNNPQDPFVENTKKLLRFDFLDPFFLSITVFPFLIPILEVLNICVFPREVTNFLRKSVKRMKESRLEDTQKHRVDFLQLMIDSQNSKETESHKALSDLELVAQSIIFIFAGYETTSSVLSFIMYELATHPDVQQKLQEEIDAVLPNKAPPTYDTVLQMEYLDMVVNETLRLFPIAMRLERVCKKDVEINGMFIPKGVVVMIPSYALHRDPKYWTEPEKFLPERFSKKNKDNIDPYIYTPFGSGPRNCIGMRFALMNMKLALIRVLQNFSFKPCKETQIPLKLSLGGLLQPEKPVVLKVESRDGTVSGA

Neutrophil = experiment: Inhibition of LTB4-stimulated human neutrophils migration after 30 mins by using CyQuant GR fluorescent dye; format: functional, cell-based
Summary of the method: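 Human blood neutrophils (95-97% pure, isolated over Lympholyte-poly) at 5 × 10^6 cells/mL were preincubated with compound (3 × 10^-12 to 1 × 10^-6 M final) for 30 min at 37 C. Migration toward 100 ng/mL LTB4 across a polycarbonate membrane ran 90 min at 37 C. Migrated cells were lysed with CyQuant GR and read at 480/520 nm. IC50 was taken from a sigmoidal fit of % inhibition.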

[3] = Solubility of compound in small intestinal contents in the fed state at pH 5; format: ADME; summary of the method: as §2
[4] = biological target: T2, Voltage-gated inwardly rectifying potassium channel KCNH2 (Homo sapiens, UniProt Q12809); experiment: Inhibition of human ERG expressed in CHO cells at 3 uM assessed as reduction of current amplitude
T2 sequence (Q12809 whole entry): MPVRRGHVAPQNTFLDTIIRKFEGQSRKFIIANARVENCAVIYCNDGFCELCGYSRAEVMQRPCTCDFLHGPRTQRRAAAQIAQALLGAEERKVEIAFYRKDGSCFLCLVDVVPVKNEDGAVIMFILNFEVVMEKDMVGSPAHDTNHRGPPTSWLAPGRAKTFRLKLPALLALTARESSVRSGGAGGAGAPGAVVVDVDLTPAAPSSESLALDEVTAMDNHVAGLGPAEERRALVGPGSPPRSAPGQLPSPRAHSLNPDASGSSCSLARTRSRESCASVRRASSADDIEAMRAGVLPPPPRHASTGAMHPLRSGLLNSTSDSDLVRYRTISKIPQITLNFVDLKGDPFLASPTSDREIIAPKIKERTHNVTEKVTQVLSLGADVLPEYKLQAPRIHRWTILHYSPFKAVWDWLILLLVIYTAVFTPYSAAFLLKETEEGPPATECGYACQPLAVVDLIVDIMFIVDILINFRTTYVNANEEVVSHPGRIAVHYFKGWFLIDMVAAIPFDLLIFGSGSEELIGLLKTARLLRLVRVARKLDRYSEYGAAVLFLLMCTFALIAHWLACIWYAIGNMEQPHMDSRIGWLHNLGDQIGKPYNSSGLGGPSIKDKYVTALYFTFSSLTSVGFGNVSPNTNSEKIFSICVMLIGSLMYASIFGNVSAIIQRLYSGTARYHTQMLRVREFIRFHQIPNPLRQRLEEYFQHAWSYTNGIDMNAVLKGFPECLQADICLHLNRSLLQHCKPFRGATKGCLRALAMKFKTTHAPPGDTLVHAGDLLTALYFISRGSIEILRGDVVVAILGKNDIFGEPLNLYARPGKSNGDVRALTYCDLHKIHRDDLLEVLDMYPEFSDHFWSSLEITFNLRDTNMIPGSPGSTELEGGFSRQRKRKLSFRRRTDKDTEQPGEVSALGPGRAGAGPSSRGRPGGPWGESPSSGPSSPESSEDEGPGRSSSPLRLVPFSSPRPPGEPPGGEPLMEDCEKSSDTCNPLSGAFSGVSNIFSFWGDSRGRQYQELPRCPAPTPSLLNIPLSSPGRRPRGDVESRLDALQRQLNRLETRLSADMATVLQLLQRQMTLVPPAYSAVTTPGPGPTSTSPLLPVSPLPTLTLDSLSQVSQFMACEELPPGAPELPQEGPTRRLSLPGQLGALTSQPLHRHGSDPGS

Cytochrome P450 1A2 = biological target: T3, Cytochrome P450 1A2 (Homo sapiens, UniProt P05177); experiment: Inhibition of CYP1A2 by fluorescence method; format: ADME; summary of the method: as §3
T3 sequence (P05177 whole entry): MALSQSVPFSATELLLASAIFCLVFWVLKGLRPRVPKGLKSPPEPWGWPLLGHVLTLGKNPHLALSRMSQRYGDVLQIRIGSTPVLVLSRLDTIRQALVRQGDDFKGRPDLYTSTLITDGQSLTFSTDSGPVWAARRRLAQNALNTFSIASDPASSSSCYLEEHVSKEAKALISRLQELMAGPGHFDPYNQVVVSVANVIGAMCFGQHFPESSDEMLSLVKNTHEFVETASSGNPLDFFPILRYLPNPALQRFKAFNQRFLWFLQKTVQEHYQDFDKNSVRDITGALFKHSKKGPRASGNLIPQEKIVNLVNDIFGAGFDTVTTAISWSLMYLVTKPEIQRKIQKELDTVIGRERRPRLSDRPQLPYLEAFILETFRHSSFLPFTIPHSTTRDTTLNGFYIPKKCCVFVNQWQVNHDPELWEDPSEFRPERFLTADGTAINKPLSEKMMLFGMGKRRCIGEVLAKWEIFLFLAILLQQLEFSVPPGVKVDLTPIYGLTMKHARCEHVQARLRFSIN

[5] = Lipophilicity, log D of compound at pH 7.4; conditions: buffer
Cytochrome P450 2C9 [6] = biological target: T4, Cytochrome P450 2C9 (Homo sapiens, UniProt P11712); experiment: Inhibition of CYP2C9 fluorescence method; format: ADME
T4 sequence (P11712 whole entry): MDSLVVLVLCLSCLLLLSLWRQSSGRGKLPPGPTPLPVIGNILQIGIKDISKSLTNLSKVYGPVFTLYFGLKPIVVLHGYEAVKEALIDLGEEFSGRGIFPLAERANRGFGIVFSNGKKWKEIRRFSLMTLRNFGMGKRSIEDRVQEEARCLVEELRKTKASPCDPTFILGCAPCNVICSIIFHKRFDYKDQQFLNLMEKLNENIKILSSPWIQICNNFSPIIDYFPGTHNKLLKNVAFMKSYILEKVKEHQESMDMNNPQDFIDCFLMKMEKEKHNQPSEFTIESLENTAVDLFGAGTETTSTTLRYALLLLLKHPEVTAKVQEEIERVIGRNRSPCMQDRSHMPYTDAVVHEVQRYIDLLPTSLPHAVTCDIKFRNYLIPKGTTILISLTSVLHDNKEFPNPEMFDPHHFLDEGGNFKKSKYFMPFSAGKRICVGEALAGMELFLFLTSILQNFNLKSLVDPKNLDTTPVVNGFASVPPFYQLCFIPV

[7] = Half life in Sprague-Dawley rat at 10 mg/kg, po; format: ADME, organism-based; parameters: dose 10 mg/kg, route oral; conditions: in vivo
Summary of the method: (§4)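 Rat single-dose PK, n = 3, with oral dosing at 10 mg/kg and intravenous dosing at 2.5 or 5 mg/kg.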

[8] = Volume of distribution at steady state in Sprague-Dawley rat at 5 mg/kg, iv; format: ADME, organism-based; parameters: dose 5 mg/kg, route intravenous; conditions: in vivo, read-out: Vdss; summary of the method: as §4
[9] = Half life in Sprague-Dawley rat at 5 mg/kg, iv; format: ADME, organism-based; parameters: dose 5 mg/kg, route intravenous; conditions: in vivo; summary of the method: as §4
Cytochrome P450 2C9 [10] = biological target: T4, Cytochrome P450 2C9; experiment: Inhibition of CYP2C9 by LC/MS method; format: ADME
[11] = biological target: T1, Leukotriene B4 receptor 1; experiment: Antagonist activity at FLAG-tagged human BLT1 receptor expressed in HEK293 cells assessed as inhibition of LTB4-stimulated calcium mobilization preincubated for 10 mins before LTB4 challenge; format: functional, cell-based
[12] = biological target: T5, Leukotriene B4 receptor 2 (Homo sapiens, UniProt Q9NPC1); experiment: Antagonist activity at FLAG-tagged human BLT2 receptor expressed in HEK293 cells assessed as inhibition of LTB4-stimulated calcium mobilization preincubated for 10 mins before LTB4 challenge; format: functional, cell-based
T5 sequence (Q9NPC1 whole entry): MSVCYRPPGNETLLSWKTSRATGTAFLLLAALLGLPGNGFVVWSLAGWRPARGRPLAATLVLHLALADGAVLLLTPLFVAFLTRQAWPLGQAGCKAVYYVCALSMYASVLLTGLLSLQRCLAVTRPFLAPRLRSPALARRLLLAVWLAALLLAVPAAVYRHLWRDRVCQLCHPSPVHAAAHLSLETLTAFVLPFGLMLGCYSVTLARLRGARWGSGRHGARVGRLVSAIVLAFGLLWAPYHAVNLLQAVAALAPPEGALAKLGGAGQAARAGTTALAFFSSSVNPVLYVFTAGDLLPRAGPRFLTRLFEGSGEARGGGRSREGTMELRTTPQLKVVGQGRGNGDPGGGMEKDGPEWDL

[13] = Oral bioavailability in Sprague-Dawley rat at 10 mg/kg, po; format: ADME, organism-based; conditions: in vivo; summary of the method: as §4
[14] = Cmax in Sprague-Dawley rat at 10 mg/kg, po; format: ADME, organism-based; parameters: dose 10 mg/kg, route oral; conditions: in vivo; summary of the method: as §4
[15] = Clearance in Sprague-Dawley rat at 5 mg/kg, iv; format: ADME, organism-based; parameters: dose 5 mg/kg, route intravenous; conditions: in vivo; summary of the method: as §4
[16] = Tmax in Sprague-Dawley rat at 10 mg/kg, po; format: ADME, organism-based; parameters: dose 10 mg/kg, route oral; conditions: in vivo; summary of the method: as §4
[17] = biological target: T2, Voltage-gated inwardly rectifying potassium channel KCNH2; experiment: Inhibition of human ERG expressed in CHO cells assessed as reduction of current amplitude
[18] = Homo sapiens, Neutrophil, 0.5 h, read-out: IC50

Structure (SMILES): O=C(O)CCCOc1cccc(CCCCCCOc2cc(-c3ccc4c(c3)OCCO4)cc(-c3ccc4c(c3)OCCO4)c2)c1CCC(=O)O
IC50 ([1]; read-out: IC50): 140 nM

Structure (SMILES): COc1ccc(-c2cc(OCCCCCCc3cccc(OCCCC(=O)O)c3CCC(=O)O)cc(-c3ccc4c(c3)OCO4)c2)cc1
IC50 ([1]; read-out: IC50): 3.27 nM

Structure (SMILES): O=C(O)CCCOc1cccc(CCCCCCOc2cc(-c3ccncc3)cc(-c3ccncc3)c2)c1CCC(=O)O
half-life [7]: 4.52 h
IC50 (Cytochrome P450 2D6): > 7500 nM
solubility [2]: 22.7 µg/mL (≈ 39 µM)
Vd [8]: 1.55 L/kg
IC50 (Cytochrome P450 2C19): > 7500 nM
half-life [9]: 4.52 h
IC50 (Cytochrome P450 3A4): > 7500 nM
IC50 (Cytochrome P450 2C9 [10]): 900 nM
IC50 [11]: 71 nM
IC50 ([1]; read-out: IC50): 0.07 nM
IC50 [12]: 143 nM
solubility [3]: 61 µg/mL (≈ 105 µM)
INH [4]: Not Active
bioavailability [13]: 10%
Cmax [14]: 310 nM
IC50 (Cytochrome P450 1A2): > 7500 nM
clearance [15]: 28.1 mL/min/kg
Tmax [16]: 5 h
logD [5]: 1.78
IC50 (Cytochrome P450 2C9 [6]): 340 nM

Structure (SMILES): O=C(O)CCCOc1cccc(CCCCCCOc2cc(-c3ccc(F)cc3)cc(-c3ccc(F)cc3)c2)c1CCC(=O)O
IC50 ([1]; read-out: IC50): 8.5 nM

Structure (SMILES): COc1ccc(-c2cc(OCCCCCCc3cccc(OCCCC(=O)O)c3CCC(=O)O)cc(-c3ccc(OC)cc3)c2)cc1
IC50 ([1]; read-out: IC50): 31.1 nM

Structure (SMILES): CCc1cc(C(C)=O)c(O)cc1OCCCCCC(C)(C)c1nn[nH]n1 [LY-255283]
IC50 (Neutrophil; neutrophil): Not Active
IC50 ([1]; hl-60): Not Active

Now from value to compound, other results behind:

IC50 (Cytochrome P450 2D6): > 7500 nM
solubility [2]: 27.1 µg/mL (≈ 42.2 µM)
IC50 (Cytochrome P450 2C19): > 7500 nM
IC50 (Cytochrome P450 3A4): > 7500 nM
IC50 (Neutrophil; [18]): 7.67 nM
IC50 ([1]; read-out: IC50): 0.61 nM
solubility [3]: 38.1 µg/mL (≈ 59.3 µM)
IC50 (Cytochrome P450 1A2): > 7500 nM
logD [5]: 2.44
IC50 (Cytochrome P450 2C9 [6]): 7600 nM
Structure (SMILES): O=C(O)CCCOc1cccc(CCCCCCOc2cc(-c3ccc4c(c3)OCO4)cc(-c3ccccc3F)c2)c1CCC(=O)O
INH [4]: Not Active

IC50 (Neutrophil; [18]): 0.7 nM
IC50 ([1]; read-out: IC50): 0.58 nM
Structure (SMILES): O=C(O)CCCOc1cccc(CCCCCCOc2cc(-c3ccccc3)cc(-c3ccc4c(c3)OCO4)c2)c1CCC(=O)O

IC50 (Neutrophil; [18]): 0.1 nM
IC50 ([1]; read-out: IC50): 0.22 nM
Structure (SMILES): O=C(O)CCCOc1cccc(CCCCCCOc2cc(-c3ccncc3)cc(-c3ccc4c(c3)OCO4)c2)c1CCC(=O)O

IC50 (Neutrophil; [18]): 20 nM
IC50 ([1]; read-out: IC50): 0.39 nM
Structure (SMILES): O=C(O)CCCOc1cccc(CCCCCCOc2cc(-c3cncnc3)cc(-c3ccsc3)c2)c1CCC(=O)O

IC50 (Cytochrome P450 2D6): > 7500 nM
solubility [2]: 27.3 µg/mL (≈ 47 µM)
IC50 (Cytochrome P450 2C19): > 7500 nM
IC50 (Cytochrome P450 3A4): > 7500 nM
IC50 (Cytochrome P450 2C9 [10]): > 12500 nM
IC50 [11]: 38.5 nM
IC50 ([1]; read-out: IC50): 0.21 nM
IC50 [12]: 628 nM
solubility [3]: 338 µg/mL (≈ 582 µM)
IC50 (Cytochrome P450 1A2): > 7500 nM
logD [5]: 0.7
IC50 (Cytochrome P450 2C9 [6]): > 50000 nM
Structure (SMILES): O=C(O)CCCOc1cccc(CCCCCCOc2cc(-c3ccccc3)cc(-c3ccccc3)c2)c1CCC(=O)O
IC50 [17]: > 3000 nM
INH [4]: Not Active
